Source: paper PMC12243159 (RSC Medicinal Chemistry, 2025)

Legend:
Assay type in all cases: biochemical
[1] = biological target: hCA II (Homo sapiens, UniProt P00918); assay: stopped-flow CO2 hydration assay, hCA II
Outline: (§1)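 Recombinant in-house enzyme, preincubated 15 min at room temperature with inhibitor. Inhibitor stock was 0.1 mM in water, diluted down to 0.01 nM. CO₂ (1.7–17 mM) hydration was followed by stopped-flow with 0.2 mM phenol red at 557 nm, in 20 mM HEPES pH 7.5 with 20 mM Na₂SO₄, over 10–100 s. Initial rates came from six traces and were corrected for the uncatalysed rate. Ki was obtained by non-linear least squares, mean of ≥3 measurements.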

[2] = biological target: hCA IX (Homo sapiens, UniProt Q16790); assay: stopped-flow CO2 hydration assay, hCA IX; conditions: for SI I/IX: ratio of KI hCA I to KI hCA IX; for SI II/IX: ratio of KI hCA II to KI hCA IX
[3] = biological target: hCA I (Homo sapiens, UniProt P00915); assay: stopped-flow CO2 hydration assay, hCA I
Outline: as §1

[4] = biological target: hCA XII (Homo sapiens, UniProt O43570); assay: stopped-flow CO2 hydration assay, hCA XII; conditions: for Ki: KI hCA XII; for SI I/XII: ratio of KI hCA I to KI hCA XII; for SI II/XII: ratio of KI hCA II to KI hCA XII
hCA XII, sequence (O43570 25-354): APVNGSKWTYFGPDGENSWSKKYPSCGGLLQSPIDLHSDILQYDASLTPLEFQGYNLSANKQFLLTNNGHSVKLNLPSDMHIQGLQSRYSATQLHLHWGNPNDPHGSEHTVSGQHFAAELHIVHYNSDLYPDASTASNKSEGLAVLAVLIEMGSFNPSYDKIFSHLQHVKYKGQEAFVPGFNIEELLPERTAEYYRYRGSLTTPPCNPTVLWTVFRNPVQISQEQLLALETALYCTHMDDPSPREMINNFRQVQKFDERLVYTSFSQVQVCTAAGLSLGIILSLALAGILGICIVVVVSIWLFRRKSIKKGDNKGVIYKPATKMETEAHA

hCA I, sequence (P00915 whole entry): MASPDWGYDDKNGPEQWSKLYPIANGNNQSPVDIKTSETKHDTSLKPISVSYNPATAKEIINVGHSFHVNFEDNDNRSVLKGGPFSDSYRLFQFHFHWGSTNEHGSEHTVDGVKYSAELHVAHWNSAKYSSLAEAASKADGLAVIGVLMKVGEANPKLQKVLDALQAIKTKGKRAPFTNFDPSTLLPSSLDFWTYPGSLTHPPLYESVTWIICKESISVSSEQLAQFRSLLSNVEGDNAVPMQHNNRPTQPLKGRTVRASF

Compound | Ki [1] | Ki [2] | SI I/IX [2] | SI II/IX [2] | Ki [3] | Ki ([4]; stopped-flow hydration assay) | SI I/XII [4] | SI II/XII [4] | KI hCA XII ([4]; stopped-flow hydration assay)
COCCOc1cc2ncnc(Nc3cccc(-c4cn(CCOCCOCCOCCOCCOCCNC(=O)Nc5cccc(S(N)(=O)=O)c5)nn4)c3)c2cc1OCCOC [compound 12a, 3-(3-(17-(4-(3-((6,7-Bis(2-methoxyethoxy)quinazoline-4-yl)amino)phenyl)-1H-1,2,3-triazol-1-yl)-3,6,9,12,15-pentaoxaheptadecyl)ureido)benzenesulfonamide] | 1.02 µM | 4.47 µM | 15.7 | 0.23 | 70.1 µM | 6.4 µM | 11.0 | 0.16 | 
COCCOc1cc2ncnc(Nc3cccc(-c4cn(CCOCCOCCOCCNC(=S)Nc5ccc(S(N)(=O)=O)c(C)c5Br)nn4)c3)c2cc1OCCOC [compound 9, 4-(3-(2-(2-(2-(2-(4-(3-((6,7-Bis(2-methoxyethoxy)quinazolin-4-yl)amino)phenyl)-1H-1,2,3-triazol-1-yl)ethoxy)ethoxy)ethoxy)ethyl)thioureido)-3-bromo-2-methylbenzenesulfonamide] | 0.531 µM | 1.34 µM | 3.65 | 0.39 | 4.91 µM | 0.0698 µM | 70.3 | 7.61 | 
COCCOc1cc2ncnc(Nc3cccc(-c4cn(CCOCCOCCOCCOCCOCCNC(=S)Nc5ccc(S(N)(=O)=O)cc5)nn4)c3)c2cc1OCCOC [compound 14b, 4-(3-(17-(4-(3-((6,7-Bis(2-methoxyethoxy)quinazolin-4-yl)amino)phenyl)-1H-1,2,3-triazol-1-yl)-3,6,9,12,15-pentaoxaheptadecyl)thioureido)benzenesulfonamide] | 9.71 µM | 4.93 µM | 8.79 | 1.97 | 43.3 µM | 1.52 µM | 28.4 | 6.38 | 
COCCOc1cc2ncnc(Nc3cccc(-c4cn(CCOCCOCCOCCOCCOCCNC(=S)NCCc5ccc(S(N)(=O)=O)cc5)nn4)c3)c2cc1OCCOC [compound 14d, 4-(22-(4-(3-((6,7-Bis(2-methoxyethoxy)quinazolin-4-yl)amino)phenyl)-1H-1,2,3-triazol-1-yl)-4-thioxo-8,11,14,17,20-pentaoxa-3,5-diazadocosyl)benzenesulfonamide] | 32.7 µM | 1.88 µM | 0.51 | 17.4 | 0.957 µM | 0.0952 µM | 10.0 | 344 | 
COCCOc1cc2ncnc(Nc3cccc(-c4cn(CCOCCOCCOCCOCCOCCNC(=S)NCc5ccc(S(N)(=O)=O)cc5)nn4)c3)c2cc1OCCOC [compound 14c, 4-(21-(4-(3-((6,7-Bis(2-methoxyethoxy)quinazoline-4-yl)amino)phenyl)-1H-1,2,3-triazol-1-yl)-3-thioxo-7,10,13,16,19-pentaoxa-2,4-diazahenicosyl)benzenesulfonamide] | 1.01 µM | 3.73 µM | 1.33 | 0.27 | 4.98 µM | 0.665 µM | 7.48 | 1.52 | 
COCCOc1cc2ncnc(Nc3cccc(-c4cn(CCOCCOCCOCCOCCOCCC(=O)NCc5ccc(S(N)(=O)=O)cc5)nn4)c3)c2cc1OCCOC [compound 10a, 1-(4-(3-((6,7-Bis(2-methoxyethoxy)quinazolin-4-yl)amino)phenyl)-1H-1,2,3-triazol-1-yl)-N-(4-sulfamoylbenzyl)-3,6,9,12,15-pentaoxaoctadecan-18-amide] | 0.253 µM | 4.16 µM | 0.22 | 0.06 | 0.903 µM | 3.3 µM | 0.27 | 0.08 | 
COCCOc1cc2ncnc(Nc3cccc(-c4cn(CCOCCOCCOCCOCCOCCNC(=O)Nc5ccc(S(N)(=O)=O)cc5)nn4)c3)c2cc1OCCOC [compound 12b, 4-(3-(17-(4-(3-((6,7-Bis(2-methoxyethoxy)quinazolin-4-yl)amino)phenyl)-1H-1,2,3-triazol-1-yl)-3,6,9,12,15-pentaoxaheptadecyl)ureido)benzenesulfonamide] | 0.0908 µM | 5.62 µM | 4.41 | 0.02 | 24.8 µM | 0.0753 µM | 329 | 1.21 | 
COCCOc1cc2ncnc(Nc3cccc(-c4cn(CCOCCOCCOCCNC(=O)Nc5ccc(S(N)(=O)=O)cc5)nn4)c3)c2cc1OCCOC [compound 7b, 4-(3-(2-(2-(2-(2-(4-(3-((6,7-Bis(2-methoxyethoxy)quinazolin-4-yl)amino)phenyl)-1H-1,2,3-triazol-1-yl)ethoxy)ethoxy)ethoxy)ethyl)ureido)benzenesulfonamide] | 0.95 µM | 1.12 µM | 32.1 | 0.85 | 36.1 µM | 0.0574 µM | 628 | 16.6 | 
COCCOc1cc2ncnc(Nc3cccc(-c4cn(CCOCCOCCOCCOCCOCCC(=O)NCCOc5ccc6oc(=O)ccc6c5)nn4)c3)c2cc1OCCOC [compound 11, 1-(4-(3-((6,7-Bis(2-methoxyethoxy)quinazoline-4-yl)amino)phenyl)-1H-1,2,3-triazol-1-yl)-N-(2-((2-oxo-2H-chromen-6-yl)oxy)ethyl)-3,6,9,12,15-pentaoxaoctadecan-18-amide] | 33.7 µM | 4.68 µM | 15.0 | 7.21 | 70.1 µM |  |  |  | no activity
COCCOc1cc2ncnc(Nc3cccc(-c4cn(CCOCCOCCOCCNC(=O)Nc5cccc(S(N)(=O)=O)c5)nn4)c3)c2cc1OCCOC [compound 7a, 3-(3-(2-(2-(2-(2-(4-(3-((6,7-Bis(2-methoxyethoxy)quinazolin-4-yl)amino)phenyl)-1H-1,2,3-triazol-1-yl)ethoxy)ethoxy)ethoxy)ethyl)ureido)benzenesulfonamide] | 0.723 µM | 0.285 µM | 164 | 2.54 | 46.5 µM | 0.0589 µM | 790 | 12.3 | 
COCCOc1cc2ncnc(Nc3cccc(-c4cn(CCOCCOCCOCCNC(=S)NCc5ccc(S(N)(=O)=O)cc5)nn4)c3)c2cc1OCCOC [compound 8c, 4-(15-(4-(3-((6,7-Bis(2-methoxyethoxy)quinazolin-4-yl)amino)phenyl)-1H-1,2,3-triazol-1-yl)-3-thioxo-7,10,13-trioxa-2,4-diazapentadecyl)benzenesulfonamide] | 1.15 µM | 0.026 µM | 127 | 44.57 | 3.28 µM | 0.0697 µM | 47.0 | 16.5 | 
COCCOc1cc2ncnc(Nc3cccc(-c4cn(CCOCCOCCOCCOCCOCCNC(=O)NCc5ccc(S(N)(=O)=O)cc5)nn4)c3)c2cc1OCCOC [compound 12c, 4-(21-(4-(3-((6,7-Bis(2-methoxyethoxy)quinazoline-4-yl)amino)phenyl)-1H-1,2,3-triazol-1-yl)-3-oxo-7,10,13,16,19-pentaoxa-2,4-diazahenicosyl)benzenesulfonamide] | 0.0008 µM | 0.387 µM | 0.41 | 0.002 | 0.16 µM | 0.94 µM | 0.17 | 0.0008 | 
COCCOc1cc2ncnc(Nc3cccc(-c4cn(CCOCCOCCOCCNC(=S)NCCc5ccc(S(N)(=O)=O)cc5)nn4)c3)c2cc1OCCOC [compound 8d, 4-(16-(4-(3-((6,7-Bis(2-methoxyethoxy)quinazolin-4-yl)amino)phenyl)-1H-1,2,3-triazol-1-yl)-4-thioxo-8,11,14-trioxa-3,5-diazahexadecyl)benzenesulfonamide] | 0.106 µM | 0.028 µM | 32.6 | 3.73 | 0.923 µM | 0.00649 µM | 142 | 16.3 | 
COCCOc1cc2ncnc(Nc3cccc(-c4cn(CCOCCOCCOCCOCCOCCNC(=O)Nc5ccc6oc(=O)ccc6c5)nn4)c3)c2cc1OCCOC [compound 13, 1-(17-(4-(3-((6,7-Bis(2-methoxyethoxy)quinazolin-4-yl)amino)phenyl)-1H-1,2,3-triazol-1-yl)-3,6,9,12,15-pentaoxaheptadecyl)-3-(2-oxo-2H-chromen-6-yl)urea] | 11.4 µM | 0.242 µM | 117 | 46.9 | 28.3 µM | 8.06 µM | 3.51 | 1.41 | 
COCCOc1cc2ncnc(Nc3cccc(-c4cn(CCOCCOCCOCCNC(=S)Nc5ccc(S(N)(=O)=O)cc5)nn4)c3)c2cc1OCCOC [compound 8b, 4-(3-(2-(2-(2-(2-(4-(3-((6,7-Bis(2-methoxyethoxy)quinazolin-4-yl)amino)phenyl)-1H-1,2,3-triazol-1-yl)ethoxy)ethoxy)ethoxy)ethyl)thioureido)benzenesulfonamide] | 0.135 µM | 0.112 µM | 28 | 1.2 | 3.14 µM | 0.00533 µM | 590 | 25.4 | 
